Reference: ChEMBL document CHEMBL4152364, “Structure-activity relationship of novel (benzoylaminophenoxy)phenol derivatives as anti-prostate cancer agents” (Bioorg Med Chem, 2018)
Calls of active or inactive are those of the source. The rule behind the calls is not given here.

Legend:
[1] = molecular target: T1, Androgen receptor (Mus musculus) (UniProt P19091); assay: Antagonist activity at AR in mouse SC3 cells assessed as inhibition of DHT-induced cell proliferation at 10 uM after 3 days by CCK8 assay relative to control; assay type: cell-based
T1 sequence (whole entry): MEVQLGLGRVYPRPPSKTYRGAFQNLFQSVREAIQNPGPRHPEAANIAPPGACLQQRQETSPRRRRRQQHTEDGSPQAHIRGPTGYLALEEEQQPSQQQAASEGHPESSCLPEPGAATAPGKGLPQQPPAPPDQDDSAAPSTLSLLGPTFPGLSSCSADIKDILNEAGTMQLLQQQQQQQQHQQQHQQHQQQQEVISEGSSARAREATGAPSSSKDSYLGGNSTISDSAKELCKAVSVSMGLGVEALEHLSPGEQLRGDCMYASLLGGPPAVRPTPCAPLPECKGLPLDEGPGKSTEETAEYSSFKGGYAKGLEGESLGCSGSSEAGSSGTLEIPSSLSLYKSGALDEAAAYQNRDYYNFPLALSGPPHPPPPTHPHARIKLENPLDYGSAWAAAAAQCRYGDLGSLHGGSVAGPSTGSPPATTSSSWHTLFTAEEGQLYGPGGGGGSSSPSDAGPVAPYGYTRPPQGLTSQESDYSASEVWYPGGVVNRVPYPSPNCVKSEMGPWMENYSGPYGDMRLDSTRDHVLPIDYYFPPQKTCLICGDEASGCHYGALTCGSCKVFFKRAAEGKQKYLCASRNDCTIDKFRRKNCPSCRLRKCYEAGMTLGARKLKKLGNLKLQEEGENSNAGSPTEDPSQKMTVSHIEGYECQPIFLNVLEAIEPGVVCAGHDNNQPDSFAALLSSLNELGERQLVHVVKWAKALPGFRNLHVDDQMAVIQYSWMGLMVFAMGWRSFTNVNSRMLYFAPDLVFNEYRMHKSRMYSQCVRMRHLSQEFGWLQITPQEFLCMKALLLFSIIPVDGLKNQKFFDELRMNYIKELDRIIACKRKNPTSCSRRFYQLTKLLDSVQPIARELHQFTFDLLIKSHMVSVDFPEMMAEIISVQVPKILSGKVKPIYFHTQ
Outline: (§1)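 SC-3 cells diluted to 20,000 cells/mL in MEM α with 2% charcoal-stripped FBS, seeded and held 24 h, then given compound or DMSO with 1 nM DHT for 3 days at 37°C, 5% CO2. Read-out: WST-8 (CCK-8) for 2 h, absorbance at 450 nm. Compounds screened first at 10 µM. IC50 measured over 0.01–10 µM when inhibition exceeded 50%, taken as the level halving DHT-induced growth versus control. Triplicate or more.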

[2] = molecular target: T1, Androgen receptor (Mus musculus); assay: Agonist activity at AR in mouse SC3 cells assessed as effect on cell proliferation after 3 days by CCK8 assay; assay type: cell-based
Outline: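 SC-3 cells diluted to 20,000 cells/mL in MEM α with 2% charcoal-stripped FBS, seeded and held 24 h, then given serial dilutions of compound alone (DMSO as dilution control). Incubated 3 days at 37°C, 5% CO2. WST-8 (Cell Counting Kit-8) added for 2 h, absorbance read at 450 nm.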

PC-3 = assay: Antiproliferative activity against human PC3 cells assessed as inhibition of cell proliferation after 3 days in presence of DHT by WST8 assay; assay type: functional, cell-based
Outline: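 PC-3 cells kept in RPMI-1640 with 10% FBS, then diluted to 20,000 cells/mL in RPMI-1640 with 10% charcoal-stripped FBS. Seeded and held 24 h, then given serial dilutions of compound or DMSO with 1 nM DHT for 3 days. WST-8 added for 2 h, absorbance at 450 nm. Viability normalized to vehicle-treated cells as 1.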

[3] = Antagonist activity at AR in mouse SC3 cells assessed as inhibition of DHT-induced cell proliferation after 3 days by CCK8 assay
[4] = molecular target: T1, Androgen receptor (Mus musculus); assay: Antagonist activity at AR in mouse SC3 cells assessed as inhibition of DHT-induced cell proliferation up to 10 uM after 3 days by CCK8 assay; assay type: cell-based; outline: as §1

Compound	inhibition [1] [%]	Activity [2]	inhibition (PC-3)	IC50 [3] [nM]	inhibition [4]
COc1cccc(C(=O)Nc2ccc(Oc3ccc(O)cc3)c(Br)c2)c1	> 50	inactive			
CN(C)c1ccc(C(=O)Nc2ccc(Oc3cccc(O)c3)cc2)cc1	> 50	inactive			
COc1cccc(C(=O)Nc2ccc(Oc3cccc(O)c3)cc2)c1		inactive			
COc1ccc(C(=O)Nc2ccc(C)c(Oc3ccc(O)cc3)c2)cc1		inactive			
COc1cccc(C(=O)Nc2ccc(Oc3ccc(O)cc3)c(C)c2)c1	> 50		Dose-dependent effect	750	
CN(C)c1ccccc1C(=O)Nc1ccc(Oc2cccc(O)c2)cc1		inactive			inactive
COc1cccc(C(=O)Nc2ccc(Oc3ccc(O)cc3)c(F)c2F)c1	> 50	inactive	Dose-dependent effect		
COc1ccc(C(=O)Nc2cccc(Oc3ccc(O)cc3)c2C)cc1		inactive			
COc1cccc(C(=O)N(C)c2cccc(Oc3ccc(O)cc3)c2)c1		inactive			inactive
COc1cccc(C(=O)Nc2ccc(Oc3ccc(O)cc3)cc2OC)c1	> 50	inactive			
CN(C)c1cccc(C(=O)Nc2cccc(Oc3ccc(O)cc3)c2)c1		inactive			inactive
COc1cccc(C(=O)Nc2cc(F)c(Oc3ccc(O)cc3)c(F)c2)c1	> 50	inactive	Dose-dependent effect		
CN(C)c1ccc(C(=O)Nc2cccc(Oc3ccc(O)cc3)c2)cc1	> 50	inactive			
COc1cccc(C(=O)Nc2ccc(Oc3ccc(O)cc3)c(C(F)(F)F)c2)c1	> 50	inactive			
COc1cccc(C(=O)Nc2cc(Cl)c(Oc3ccc(O)cc3)c(Cl)c2)c1	> 50	inactive	Dose-dependent effect		
COc1cccc(C(=O)Nc2ccc(Oc3ccc(O)cc3)c(Cl)c2)c1	> 50	inactive	Dose-dependent effect		
CN(C)c1cccc(C(=O)Nc2cccc(Oc3cccc(O)c3)c2)c1		inactive			
COc1cccc(C(=O)Nc2ccc(Oc3ccc(O)cc3)c(C#N)c2)c1		inactive			inactive
COc1cccc(C(=O)Nc2ccc(Oc3ccc(O)cc3)cc2F)c1	> 50	inactive	Dose-dependent effect		
COc1ccc(C(=O)Nc2ccc(Oc3cccc(O)c3)cc2)cc1		inactive			inactive

Compound	inhibition [1] [%]	Activity [2]	inhibition (PC-3)	IC50 [3] [nM]	inhibition [4]
COc1cccc(C(=O)Nc2ccc(Oc3ccc(O)cc3)cc2O)c1		inactive			inactive
CN(C)c1ccccc1C(=O)Nc1cccc(Oc2ccc(O)cc2)c1	> 50	inactive			
CN(C)c1cccc(C(=O)Nc2ccc(Oc3cccc(O)c3)cc2)c1		inactive			inactive
COc1ccccc1C(=O)Nc1cccc(Oc2cccc(O)c2)c1		inactive			inactive
COc1ccc(C(=O)N(C)c2cccc(Oc3ccc(O)cc3)c2)cc1		inactive			inactive
COc1cccc(C(=O)Nc2ccc(Oc3ccc(O)cc3)cc2Cl)c1	> 50	inactive			
COc1ccc(C(=O)Nc2cccc(Oc3cccc(O)c3)c2)cc1		inactive			
COc1cccc(C(=O)Nc2ccc(Oc3ccc(O)cc3)c(F)c2)c1	> 50	inactive	Dose-dependent effect		
CN(C)c1ccccc1C(=O)Nc1cccc(Oc2cccc(O)c2)c1		inactive			inactive
C[C@](O)(CS(=O)(=O)c1ccc(F)cc1)C(=O)Nc1ccc(C#N)c(C(F)(F)F)c1			inactive		
COc1cccc(C(=O)Nc2cccc(Oc3cccc(O)c3)c2)c1		inactive			
COc1ccccc1C(=O)Nc1ccc(C)c(Oc2ccc(O)cc2)c1	> 50	inactive			
COc1ccc(C(=O)Nc2cc(Oc3ccc(O)cc3)ccc2C)cc1		inactive			
COc1cccc(C(=O)N(C)c2ccc(Oc3ccc(O)cc3)c(C)c2)c1	> 50	inactive			
COc1cccc(C(=O)Nc2cccc(Oc3ccc(O)cc3)c2)c1		inactive			inactive
COc1ccc(C(=O)Nc2cccc(Oc3ccc(O)cc3)c2)cc1		inactive			
COc1ccccc1C(=O)Nc1cccc(Oc2ccc(O)cc2)c1		inactive			
COc1ccccc1C(=O)Nc1ccc(Oc2cccc(O)c2)cc1		inactive			inactive
COc1cccc(C(=O)Nc2ccc(Oc3ccc(O)cc3)cc2C)c1	> 50	inactive			
